Measured values taken from ChEMBL document CHEMBL1144441, “Identification of a novel cardenolide (2''-oxovoruscharin) from Calotropis procera and the hemisynthesis of novel derivatives displaying potent in vitro antitumor activities and high in vivo tolerance: structure-activity relationship analyses” (J Med Chem, 2005).

Columns and labels:
[1] = Concentration required for 50% growth inhibition of human Hs 683 cancer cell lines after 3 days of culture; type: functional, cell-based; settings: 72 h
Method in brief: (§1)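 MTT overall-growth assay on the five lines. Cells were plated for 24 h at 10 000–40 000 cells/mL, depending on cell type. Nine concentrations from 10^-9 to 10^-5 M in semilog steps were applied for 72 h. Formazan was read at 570 nm against a 630 nm reference, in sextuplicate. IC50 = concentration reducing overall growth by 50% versus untreated control.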

HCT-15 = experiment: Concentration required for 50% growth inhibition of human HCT-15 cancer cell lines after 3 days of culture; type: functional, cell-based; settings: HCT-15, 72 h; method in brief: as §1
A549 = experiment: Concentration required for 50% growth inhibition of human A549 cancer cell lines after 3 days of culture; type: functional, cell-based; settings: A549, 72 h; method in brief: as §1
LoVo = experiment: Concentration required for 50% growth inhibition of human LoVo cancer cell lines after 3 days of culture; type: functional, cell-based; settings: 72 h; method in brief: as §1
Mus musculus = experiment: Maximum tolerated dose after intraperitoneal administration in mouse (period of 28 days); type: functional
Method in brief: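 Healthy, non-tumour-bearing B6D2F1 mice given one acute intraperitoneal dose, three mice per dose group, doses 5, 10, 20, 40, 80, 120 and 160 mg/kg. Survival and body weight followed for 28 days after injection. MTD is the highest single dose causing no deaths over the period.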

U373 MG = experiment: Concentration required for 50% growth inhibition of human U373 cancer cell lines after 3 days of culture; type: functional, cell-based, U-373MG ATCC; settings: 72 h; method in brief: as §1

SMILES	IC50 [1]	IC50 (HCT-15)	IC50 (A549)	IC50 (LoVo)	MTD (Mus musculus)	IC50 (U373 MG)
C[C@@H]1C[C@@]2(NCCS2)[C@]2(O)O[C@@H]3C[C@@]4(C=O)[C@@H](CC[C@@H]5[C@@H]4CC[C@]4(C)[C@@H](C6=CC(=O)OC6)CC[C@]54O)C[C@H]3O[C@@H]2O1	0.004 µM	0.027 µM	0.005 µM	0.017 µM	1.25 mg/kg	0.032 µM
COC(=O)OC[C@]12C[C@H]3OC4(O)[C@@H](O[C@H](C)C[C@@]45N=C(N)CS5)O[C@@H]3C[C@@H]1CC[C@@H]1[C@@H]2CC[C@]2(C)[C@@H](C3=CC(=O)OC3)CC[C@]12CO (stereo partly drawn)	0.049 µM	0.442 µM	0.042 µM	0.245 µM	>40 mg/kg	0.32 µM
C[C@@H]1C[C@@]2(N[C@@H](CC(=O)c3ccccc3)CS2)C2(O)O[C@@H]3C[C@@]4(C=O)[C@@H](CC[C@@H]5[C@@H]4CC[C@]4(C)[C@@H](C6=CC(=O)OC6)CC[C@]54CO)C[C@H]3O[C@@H]2O1 (stereo partly drawn)	0.022 µM	0.092 µM	0.018 µM	0.1 µM	10 mg/kg	0.084 µM
C[C@@H]1C[C@@]2(N=C(N)CS2)C2(O)O[C@@H]3C[C@@]4(COC(=O)CCc5ccccc5)[C@@H](CC[C@@H]5[C@@H]4CC[C@]4(C)[C@@H](C6=CC(=O)OC6)CC[C@]54CO)C[C@H]3O[C@@H]2O1 (stereo partly drawn)	> 10 µM	> 10 µM	4.73 µM	4.84 µM	>40 mg/kg	> 10 µM
C[C@@H]1C[C@@]2(NC(=O)CS2)C2(O)O[C@@H]3C[C@@]4(COC(=O)CCc5ccccc5)[C@@H](CC[C@@H]5[C@@H]4CC[C@]4(C)[C@@H](C6=CC(=O)OC6)CC[C@]54CO)C[C@H]3O[C@@H]2O1 (stereo partly drawn)	> 10 µM	> 10 µM	> 10 µM	> 10 µM	>40 mg/kg	4.19 µM
C[C@@H]1C[C@@]2(N[C@H](CC(=O)c3ccccc3)CS2)C2(O)O[C@@H]3C[C@@]4(C=O)[C@@H](CC[C@@H]5[C@@H]4CC[C@]4(C)[C@@H](C6=CC(=O)OC6)CC[C@]54CO)C[C@H]3O[C@@H]2O1 (stereo partly drawn)	0.007 µM	0.049 µM	0.004 µM	0.033 µM	10 mg/kg	0.041 µM
C[C@@H]1C[C@@]2(NC(=O)CS2)C2(O[Si](C)(C)C)O[C@@H]3C[C@@]4(CO[Si](C)(C)C)[C@@H](CC[C@@H]5[C@@H]4CC[C@]4(C)[C@@H](C6=CC(=O)OC6)CC[C@]54CO[Si](C)(C)C)C[C@H]3O[C@@H]2O1 (stereo partly drawn)	0.525 µM	2.69 µM	0.657 µM	0.931 µM	–	3.72 µM
C[C@@H]1C[C@@]2(N=C(N)CS2)C2(O)O[C@@H]3C[C@@]4(C=O)[C@@H](CC[C@@H]5[C@@H]4CC[C@]4(C)[C@@H](C6=CC(=O)OC6)CC[C@]54CO)C[C@H]3O[C@@H]2O1 (stereo partly drawn)	0.004 µM	0.027 µM	0.009 µM	0.005 µM	10 mg/kg	0.034 µM
C[C@@H]1C[C@@]2(NC(=O)CS2)C2(O)O[C@@H]3C[C@@]4(COC(=O)c5ccccc5)[C@@H](CC[C@@H]5[C@@H]4CC[C@]4(C)[C@@H](C6=CC(=O)OC6)CC[C@]54CO)C[C@H]3O[C@@H]2O1 (stereo partly drawn)	0.778 µM	3.62 µM	0.625 µM	2.37 µM	>40 mg/kg	4.17 µM
